Measurements reported in ChEMBL document CHEMBL1149312, “Non-nucleoside benzimidazole-based allosteric inhibitors of the hepatitis C virus NS5B polymerase: inhibition of subgenomic hepatitis C virus RNA replicons in Huh-7 cells” (J Med Chem, 2004).
The source made the active and inactive calls. The rule behind the calls is not given here.

Assays:
[1] = Inhibition of HCV NS5B polymerase; parameters: species or system Hepacivirus hominis
Procedure, shortened: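 N-terminally tagged full-length NS5B construct; IC50 values are the mean of duplicate measurements on two separate weighings.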

[2] = system: Hepatitis C virus; assay: Inhibition of subgenomic HCV RNA replication in Huh7 cells by cell-based replicon assay; type: functional, organism-based, Hepacivirus hominis; details: Huh-7
Procedure, shortened: (§1)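 Subgenomic HCV RNA replicon in Huh-7 cells. Replicon RNA was quantified by RT-PCR and normalized to cellular GAPDH mRNA. EC50 runs were done in duplicate on two separate weighings.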

[3] = system: Enterovirus C; assay: Inhibition of poliovirus RNA-dependent RNA polymerase at 200 to 250 uM
[4] = organism: Bos taurus; assay: Inhibition of calf thymus DNA-dependent RNA polymerase 2 at 200 to 250 uM
[5] = Cytotoxicity against Huh7 cells; type: cell-based; details: human, huh-7
[6] = Distribution coefficient, log D at pH 7.2; type: physicochemical; details: octanol/water
Procedure, shortened: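 Shake-flask partitioning between octanol and 100 mM phosphate buffer, pH 7.2; reported as log D(oct/buffer).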

[7] = system: Hepatitis C virus; assay: Inhibition of subgenomic HCV RNA replication in Huh7 cells at 74 uM by cell-based replicon assay; type: functional, Hepacivirus hominis; details: Huh-7; procedure, shortened: as §1
[8] = Solubility in phosphate buffer at pH 7.2; type: physicochemical
Procedure, shortened: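 Solubility measured in phosphate buffer at pH 7.2.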

[9] = system: Hepatitis C virus; assay: Inhibition of subgenomic HCV RNA replication in Huh7 cells at 3.4 uM by cell-based replicon assay; type: functional, Hepacivirus hominis; details: Huh-7; procedure, shortened: as §1

Compound	IC50 [1]	EC50 [2]	inhibition [3]	Activity [4]	also measured
CN(C)c1nc([C@H](Cc2ccc(O)cc2)NC(=O)c2ccc3c(c2)nc(-c2ccoc2)n3C2CCCCC2)cs1	5.1 µM	8.3 µM	< 50%	Active	
O=C(N[C@@H](Cc1ccc(O)cc1)C(=O)NCc1cccnc1)c1ccc2c(c1)nc(-c1ccoc1)n2C1CCCCC1	2.6 µM	16 µM			
O=C(N[C@@H](Cc1ccc(O)cc1)C(=O)N1CCOCC1)c1ccc2c(c1)nc(-c1ccoc1)n2C1CCCCC1	9.5 µM				
COc1ccc(CCNC(=O)c2ccc3c(c2)nc(-c2ccccn2)n3C2CCCCC2)cc1OC	12 µM				
Cc1nc([C@H](Cc2ccc(O)cc2)NC(=O)c2ccc3c(c2)nc(-c2ccoc2)n3C2CCCCC2)cs1	3.3 µM	7.4 µM	< 50%	Active	
CN1CCN(C(=O)[C@H](Cc2ccc(O)cc2)NC(=O)c2ccc3c(c2)nc(-c2ccoc2)n3C2CCCCC2)CC1	11 µM	> 9 µM			
O=C(N[C@@H](Cc1ccc(O)cc1)C(=O)O)c1ccc2c(c1)nc(-c1ccoc1)n2C1CCCCC1	0.5 µM	48 µM			Activity [5]: Not Active
NC(=O)[C@H](Cc1ccc(O)cc1)NC(=O)c1ccc2c(c1)nc(-c1ccoc1)n2C1CCCCC1	0.8 µM	13 µM			logD [6]: 3.1
O=C(N[C@@H](Cc1c[nH]c2ccc(O)cc12)C(=O)O)c1ccc2c(c1)nc(-c1ccoc1)n2C1CCCCC1	0.05 µM	> 74 µM			inhibition at 74 µM [7]: 37%; logD [6]: 0.45; solubility [8]: > 850 µg/mL
O=C(O)COc1ccc2[nH]cc(C[C@H](NC(=O)c3ccc4c(c3)nc(-c3ccoc3)n4C3CCCCC3)C(=O)O)c2c1	0.027 µM	64 µM			logD [6]: -1.6; solubility [8]: > 850 µg/mL
CNc1nc([C@H](Cc2ccc(O)cc2)NC(=O)c2ccc3c(c2)nc(-c2ccoc2)n3C2CCCCC2)cs1	2.8 µM	7.1 µM	< 50%	Active	
O=C(N[C@@H](Cc1ccc(O)cc1)C(=O)NCCN1CCOCC1)c1ccc2c(c1)nc(-c1ccoc1)n2C1CCCCC1	3.2 µM	> 13 µM			
Cc1nc([C@H](Cc2c[nH]c3ccc(O)cc23)NC(=O)c2ccc3c(c2)nc(-c2ccoc2)n3C2CCCCC2)cs1	0.3 µM	2.4 µM	< 50%	Active	logD [6]: 4.6; solubility [8]: < 0.1 µg/mL
Nc1nc([C@H](Cc2c[nH]c3ccc(O)cc23)NC(=O)c2ccc3c(c2)nc(-c2ccoc2)n3C2CCCCC2)cs1	0.19 µM	5.7 µM	< 50%	Active	
CC(=O)Nc1nc([C@H](Cc2ccc(O)cc2)NC(=O)c2ccc3c(c2)nc(-c2ccoc2)n3C2CCCCC2)c[nH]1	4.2 µM		< 50%	Active	
CNc1nc([C@H](Cc2c[nH]c3ccc(O)cc23)NC(=O)c2ccc3c(c2)nc(-c2ccoc2)n3C2CCCCC2)cs1	0.5 µM	3 µM	< 50%	Active	
Cn1cc(C[C@H](NC(=O)c2ccc3c(c2)nc(-c2ccoc2)n3C2CCCCC2)c2csc(N)n2)c2cc(O)ccc21	0.9 µM	3.4 µM	< 50%	Active	

Compound	IC50 [1]	EC50 [2]	inhibition [3]	Activity [4]	also measured
CN(C)c1nc([C@H](Cc2c[nH]c3ccc(O)cc23)NC(=O)c2ccc3c(c2)nc(-c2ccoc2)n3C2CCCCC2)cs1	0.9 µM	3.7 µM	< 50%	Active	
CN(C)CCNC(=O)[C@H](Cc1ccc(O)cc1)NC(=O)c1ccc2c(c1)nc(-c1ccoc1)n2C1CCCCC1	2.1 µM				
O=C(N[C@@H](Cc1ccc(O)cc1)C(=O)NCc1ccncc1)c1ccc2c(c1)nc(-c1ccoc1)n2C1CCCCC1	3.7 µM	> 9 µM			
NC(=O)[C@H](Cc1c[nH]c2ccc(O)cc12)NC(=O)c1ccc2c(c1)nc(-c1ccoc1)n2C1CCCCC1	0.22 µM	8 µM			
COC(=O)[C@H](Cc1c[nH]c2ccc(O)cc12)NC(=O)c1ccc2c(c1)nc(-c1ccoc1)n2C1CCCCC1	0.38 µM				Activity [5]: Toxic; inhibition at 3.4 µM [9]: 30%
O=C(N[C@@H](Cc1ccc(O)cc1)C(=O)Nc1cccnc1)c1ccc2c(c1)nc(-c1ccoc1)n2C1CCCCC1	3 µM	6 µM			
O=C(O)c1ccc2c(c1)nc(-c1ccoc1)n2C1CCCCC1	1.6 µM				
CC(=O)Nc1nc([C@H](Cc2c[nH]c3ccc(O)cc23)NC(=O)c2ccc3c(c2)nc(-c2ccoc2)n3C2CCCCC2)cs1	0.55 µM	5.8 µM	< 50%	Active	
Nc1nc([C@H](Cc2ccc(O)cc2)NC(=O)c2ccc3c(c2)nc(-c2ccoc2)n3C2CCCCC2)cs1	1.3 µM		< 50%	Active	
O=C(N[C@@H](Cc1ccc(O)cc1)c1cscn1)c1ccc2c(c1)nc(-c1ccoc1)n2C1CCCCC1	6.6 µM	4.3 µM	< 50%	Active	
CN(C)CCCNC(=O)[C@H](Cc1ccc(O)cc1)NC(=O)c1ccc2c(c1)nc(-c1ccoc1)n2C1CCCCC1	1.9 µM				
CC(C)[C@H](Cc1ccc(O)cc1)NC(=O)c1ccc2c(c1)nc(-c1ccoc1)n2C1CCCCC1	4.3 µM	3.5 µM			logD [6]: 3.4
O=C(N[C@@H](Cc1c[nH]c2ccc(O)cc12)c1cscn1)c1ccc2c(c1)nc(-c1ccoc1)n2C1CCCCC1	0.3 µM	1.7 µM	< 50%	Active	logD [6]: 3.8
CN(C)C(=O)[C@H](Cc1ccc(O)cc1)NC(=O)c1ccc2c(c1)nc(-c1ccoc1)n2C1CCCCC1	4.9 µM				
CC(=O)Nc1nc([C@H](Cc2ccc(O)cc2)NC(=O)c2ccc3c(c2)nc(-c2ccoc2)n3C2CCCCC2)cs1	4.8 µM	2.4 µM	< 50%	Active	
O=C(N[C@@H](Cc1ccc(O)cc1)C(=O)NCc1ccccn1)c1ccc2c(c1)nc(-c1ccoc1)n2C1CCCCC1	2.7 µM	10 µM			
